Tests used:
[1] = system: Human immunodeficiency virus 1; assay: Antiviral activity against HIV1 Lai infected in human MT2 cells; format: functional, cell-based; conditions: Human immunodeficiency virus 1, M:B_Lai
[2] = system: Human immunodeficiency virus 1; assay: Antiviral activity against wild type HIV1 NL4-3 infected in human MT4 cells assessed as reduction in p24 Gag protein production after 7 days by chemiluminescent enzyme immunoassay; format: functional, cell-based; conditions: Human immunodeficiency virus 1, NL4-3, MT4, 168 h
[3] = system: Human immunodeficiency virus 1; assay: Ratio of IC50 for darunavir-resistant HIV1 derived from 30 passages harboring protease L10I/I15V/K20R/L24I/V32I/M36I/M46L/L63P/K70R/V82A/I84V/L89M mutant infected in human MT4 cells to IC50 for wild type HIV1 NL4.3 infected in human MT4 cells; format: functional
In short: (§1)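 Fold change is the IC50 against each resistant variant divided by the IC50 against wild-type HIV-1 NL4-3, measured in the same triplicate antiviral assays (three independent experiments).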

[4] = system: Human immunodeficiency virus 1; assay: Ratio of IC50 for darunavir-resistant HIV1 derived from 20 passages harboring protease L10I/I15V/K20R/L24I/V32I/M36I/M46L/L63P/V82A/L89M mutant infected in human MT4 cells to IC50 for wild type HIV1 NL4.3 infected in human MT4 cells; format: functional; in short: as §1
[5] = system: Human immunodeficiency virus 1; assay: Ratio of IC50 for darunavir-resistant HIV1 derived from 51 passages harboring protease L10I/I15V/K20R/L24I/V32I/L33F/M36I/M46L/I54M/L63P/K70Q/V82I/I84V/L89M mutant infected in human MT4 cells to IC50 for wild type HIV1 NL4.3 infected in human MT4 cells; format: functional; in short: as §1
[6] = system: Human immunodeficiency virus 1; assay: Antiviral activity against darunavir-resistant HIV1 derived from 30 passages harboring protease L10I/I15V/K20R/L24I/V32I/M36I/M46L/L63P/K70R/V82A/I84V/L89M mutant infected in human MT4 cells assessed as reduction in p24 Gag protein production after 7 days by chemiluminescent enzyme immunoassay; format: functional, cell-based; conditions: Human immunodeficiency virus 1, MT4, 168 h
In short: (§2)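 MT-4 cells (1×10^4) exposed to 50 TCID50 of wild-type HIV-1 NL4-3 or DRV-selected variants (20, 30 or 51 passages) and cultured with various inhibitor concentrations. IC50 read by p24 assay. Run in triplicate; mean ± 1 standard deviation from three independent experiments.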

[7] = system: Human immunodeficiency virus 1; assay: Antiviral activity against darunavir-resistant HIV1 derived from 20 passages harboring protease L10I/I15V/K20R/L24I/V32I/M36I/M46L/L63P/V82A/L89M mutant infected in human MT4 cells assessed as reduction in p24 Gag protein production after 7 days by chemiluminescent enzyme immunoassay; format: functional, cell-based; conditions: Human immunodeficiency virus 1, MT4, 168 h; in short: as §2
[8] = Inhibition of HIV1 protease expressed in Escherichia coli using 2-aminobenzoyl-Thr-Ile-Nle-Phe(p-N02)-Gln-Arg-NH as substrate preincubated for 5 to 10 mins followed by substrate addition measured after 1 hr by fluorescence assay; set-up: species or system Human immunodeficiency virus 1
[9] = system: Human immunodeficiency virus 1; assay: Antiviral activity against darunavir-resistant HIV1 derived from 51 passages harboring protease L10I/I15V/K20R/L24I/V32I/L33F/M36I/M46L/I54M/L63P/K70Q/V82I/I84V/L89M mutant infected in human MT4 cells assessed as reduction in p24 Gag protein production after 7 days by chemiluminescent enzyme immunoassay; format: functional, cell-based; conditions: Human immunodeficiency virus 1, MT4, 168 h
[10] = system: Human immunodeficiency virus 1; assay: Antiviral activity against atazanavir-resistant HIV1 NL4-3 harboring protease L23I/E34Q/K43I/M46I/I50L/G51A/L63P/A71V/V82A/T91A mutant infected in human MT4 cells assessed as reduction in p24 Gag protein production after 7 days by chemiluminescent enzyme immunoassay; format: functional, cell-based; conditions: Human immunodeficiency virus 1, NL4-3, MT4, 168 h
In short: (§3)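 Variants are HIV-1 NL4-3 selected in vitro under protease inhibitors: APV, ATV, IDV, LPV, NFV and SQV at 5 µM, TPV at 15 µM. Assays run in triplicate; IC50 given as mean ± 1 standard deviation from three independent experiments.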

[11] = system: Human immunodeficiency virus 1; assay: Ratio of IC50 for nelfinavir-resistant HIV1 NL4-3 harboring protease L10F/K20T/D30N/K45I/A71V/V77I mutant infected in human MT4 cells to IC50 for wild type HIV1 NL4.3 infected in human MT4 cells; format: functional; in short: as §1
[12] = system: Human immunodeficiency virus 1; assay: Ratio of IC50 for amprenavir-resistant HIV1 NL4-3 harboring protease L10F/V32I/L33F/M46L/I54M/A71V mutant infected in human MT4 cells to IC50 for wild type HIV1 NL4.3 infected in human MT4 cells; format: functional; in short: as §1
[13] = system: Human immunodeficiency virus 1; assay: Antiviral activity against amprenavir-resistant HIV1 NL4-3 harboring protease L10F/V32I/L33F/M46L/I54M/A71V mutant infected in human MT4 cells assessed as reduction in p24 Gag protein production after 7 days by chemiluminescent enzyme immunoassay; format: functional, cell-based; conditions: Human immunodeficiency virus 1, NL4-3, MT4, 168 h; in short: as §3
[14] = system: Human immunodeficiency virus 1; assay: Antiviral activity against saquinavir-resistant HIV1 NL4-3 harboring protease L10I/N37D/G48V/I54V/L63P/G73C/I84V/L90M mutant infected in human MT4 cells assessed as reduction in p24 Gag protein production after 7 days by chemiluminescent enzyme immunoassay; format: functional, cell-based; conditions: Human immunodeficiency virus 1, NL4-3, MT4, 168 h; in short: as §3
[15] = system: Human immunodeficiency virus 1; assay: Ratio of IC50 for lopinavir-resistant HIV1 NL4-3 harboring protease L10F/V32I/M46I/I47A/A71V/I84V mutant infected in human MT4 cells to IC50 for wild type HIV1 NL4.3 infected in human MT4 cells; format: functional; in short: as §1
[16] = system: Human immunodeficiency virus 1; assay: Antiviral activity against tipranavir-resistant HIV1 NL4-3 harboring protease L10I/L33I/M36I/M46I/I54V/K55R/I62V/L63P/A71V/G73S/V82T/L90M/I93L mutant infected in human MT4 cells assessed as reduction in p24 Gag protein production after 7 days by chemiluminescent enzyme immunoassay; format: functional, cell-based; conditions: Human immunodeficiency virus 1, NL4-3, MT4, 168 h; in short: as §3
[17] = system: Human immunodeficiency virus 1; assay: Antiviral activity against nelfinavir-resistant HIV1 NL4-3 harboring protease L10F/K20T/D30N/K45I/A71V/V77I mutant infected in human MT4 cells assessed as reduction in p24 Gag protein production after 7 days by chemiluminescent enzyme immunoassay; format: functional, cell-based; conditions: Human immunodeficiency virus 1, NL4-3, MT4, 168 h; in short: as §3
[18] = system: Human immunodeficiency virus 1; assay: Ratio of IC50 for saquinavir-resistant HIV1 NL4-3 harboring protease L10I/N37D/G48V/I54V/L63P/G73C/I84V/L90M mutant infected in human MT4 cells to IC50 for wild type HIV1 NL4.3 infected in human MT4 cells; format: functional; in short: as §1
[19] = system: Human immunodeficiency virus 1; assay: Ratio of IC50 for atazanavir-resistant HIV1 NL4-3 harboring protease L23I/E34Q/K43I/M46I/I50L/G51A/L63P/A71V/V82A/T91A mutant infected in human MT4 cells to IC50 for wild type HIV1 NL4.3 infected in human MT4 cells; format: functional; in short: as §1
[20] = system: Human immunodeficiency virus 1; assay: Ratio of IC50 for tipranavir-resistant HIV1 NL4-3 harboring protease L10I/L33I/M36I/M46I/I54V/K55R/I62V/L63P/A71V/G73S/V82T/L90M/I93L mutant infected in human MT4 cells to IC50 for wild type HIV1 NL4.3 infected in human MT4 cells; format: functional; in short: as §1
[21] = system: Human immunodeficiency virus 1; assay: Antiviral activity against lopinavir-resistant HIV1 NL4-3 harboring protease L10F/V32I/M46I/I47A/A71V/I84V mutant infected in human MT4 cells assessed as reduction in p24 Gag protein production after 7 days by chemiluminescent enzyme immunoassay; format: functional, cell-based; conditions: Human immunodeficiency virus 1, NL4-3, MT4, 168 h; in short: as §3
[22] = system: Human immunodeficiency virus 1; assay: Ratio of IC50 for indinavir-resistant HIV1 NL4-3 harboring protease L10F/L24I/M46I/I54V/L63P/A71V/G73S/V82T mutant infected in human MT4 cells to IC50 for wild type HIV1 NL4.3 infected in human MT4 cells; format: functional; in short: as §1
[23] = system: Human immunodeficiency virus 1; assay: Antiviral activity against indinavir-resistant HIV1 NL4-3 harboring protease L10F/L24I/M46I/I54V/L63P/A71V/G73S/V82T mutant infected in human MT4 cells assessed as reduction in p24 Gag protein production after 7 days by chemiluminescent enzyme immunoassay; format: functional, cell-based; conditions: Human immunodeficiency virus 1, NL4-3, MT4, 168 h; in short: as §3

CC(C)(C)NC(=O)[C@@H]1C[C@@H]2CCCC[C@@H]2CN1C[C@@H](O)[C@H](Cc1ccccc1)NC(=O)[C@H](CC(N)=O)NC(=O)c1ccc2ccccc2n1
IC50 [1]: 21 nM

CC(C)CN(C[C@@H](O)[C@H](Cc1ccccc1)NC(=O)O[C@H]1CO[C@H]2OCC[C@H]21)S(=O)(=O)c1ccc2nc(NC3CC3)sc2c1
IC50 [2]: 2 nM
IC50 [1]: 1.9 nM
Ratio IC50 [3]: 15
Ratio IC50 [4]: 4
Ratio IC50 [5]: 240
IC50 [6]: 30 nM
IC50 [7]: 7.7 nM
Ki [8]: 0.01 nM
IC50 [9]: 480 nM

COc1ccc(S(=O)(=O)N(CC(C)C)C[C@@H](O)[C@H](Cc2ccccc2)NC(=O)O[C@H]2C3CO[C@H]4OCC2C4C3)cc1 (some centres not stated)
IC50 [1]: 2.7 nM
Ki [8]: 0.014 nM

CC(C)CN(C[C@@H](O)[C@H](Cc1ccccc1)NC(=O)O[C@H]1C2CO[C@H]3OCC1C3C2)S(=O)(=O)c1ccc(N)cc1 (some centres not stated)
IC50 [2]: 3.3 nM
IC50 [1]: 2.8 nM
Ratio IC50 [3]: 103
Ratio IC50 [4]: 9
Ratio IC50 [5]: >303
IC50 [6]: 340 nM
IC50 [7]: 30 nM
Ki [8]: 0.013 nM
IC50 [9]: > 1000 nM

COc1ccc(S(=O)(=O)N(CC(C)C)C[C@@H](O)[C@H](Cc2ccccc2)NC(=O)O[C@@H]2C3CO[C@H]4OCC2C4C3)cc1 (some centres not stated)
IC50 [1]: > 1000 nM
Ki [8]: 10.8 nM

CC(C)CN(C[C@@H](O)[C@H](Cc1ccccc1)NC(=O)O[C@H]1C2CO[C@H]3OCC1C3C2)S(=O)(=O)c1ccc2nc(NC3CC3)sc2c1 (some centres not stated)
IC50 [10]: 0.19 nM
IC50 [2]: 0.39 nM
Ratio IC50 [11]: 0.07
Ratio IC50 [12]: 0.7
IC50 [13]: 0.27 nM
IC50 [1]: 0.26 nM
IC50 [14]: 0.03 nM
Ratio IC50 [15]: 0.007
Ratio IC50 [3]: 5
IC50 [16]: 0.057 nM
Ratio IC50 [4]: 0.4
IC50 [17]: 0.028 nM
Ratio IC50 [18]: 0.08
Ratio IC50 [5]: 90
IC50 [6]: 1.8 nM
Ratio IC50 [19]: 0.5
IC50 [7]: 0.17 nM
Ratio IC50 [20]: 0.15
Ki [8]: 0.04 nM
IC50 [21]: 0.0026 nM
IC50 [9]: 35 nM
Ratio IC50 [22]: 0.03
IC50 [23]: 0.012 nM

COC(=O)N[C@H](C(=O)N[C@@H](Cc1ccccc1)[C@@H](O)CN(Cc1ccc(-c2ccccn2)cc1)NC(=O)[C@@H](NC(=O)OC)C(C)(C)C)C(C)(C)C [ATAZANAVIR]
IC50 [10]: > 1000 nM
IC50 [2]: 4.2 nM
Ratio IC50 [11]: 4
Ratio IC50 [12]: 0.9
IC50 [13]: 3.8 nM
IC50 [14]: 510 nM
Ratio IC50 [15]: 11
IC50 [16]: > 1000 nM
IC50 [17]: 17 nM
Ratio IC50 [18]: 121
Ratio IC50 [19]: >238
Ratio IC50 [20]: >238
IC50 [21]: 45 nM
Ratio IC50 [22]: 15
IC50 [23]: 62 nM

Cc1cccc(C)c1OCC(=O)N[C@@H](Cc1ccccc1)[C@@H](O)C[C@H](Cc1ccccc1)NC(=O)[C@H](C(C)C)N1CCCNC1=O [LOPINAVIR]
IC50 [10]: 330 nM
IC50 [2]: 20 nM
Ratio IC50 [11]: 2
Ratio IC50 [12]: 16
IC50 [13]: 310 nM
IC50 [14]: > 1000 nM
Ratio IC50 [15]: >50
Ratio IC50 [3]: >50
IC50 [16]: > 1000 nM
Ratio IC50 [4]: >50
IC50 [17]: 42 nM
Ratio IC50 [18]: >50
Ratio IC50 [5]: >50
IC50 [6]: > 1000 nM
Ratio IC50 [19]: 17
IC50 [7]: > 1000 nM
Ratio IC50 [20]: >50
IC50 [21]: > 1000 nM
IC50 [9]: > 1000 nM
Ratio IC50 [22]: 9
IC50 [23]: 170 nM
